Data: ChEMBL document CHEMBL1155167, “Fluoroquinolone resistance in atypical pneumococci and oral streptococci: evidence of horizontal gene transfer of fluoroquinolone resistance determinants from Streptococcus pneumoniae” (2007)

What was measured:
Type in all cases: functional
[1] = tested on: Streptococcus viridans; assay: Antimicrobial activity against Viridans streptococcus L20 with gyrB Ser494Thr, parC Ser52Gly and Asn91Asp mutation by broth dilution method
Method in brief: (§1)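 Ciprofloxacin and levofloxacin MICs were determined by broth dilution following CLSI (formerly NCCLS) guidance. S. pneumoniae ATCC 6303 and ATCC 49619 served as control strains. Reference strains were S. mitis ATCC 49456 and S. oralis ATCC 10557. The clinical isolates came from patients at a Hong Kong teaching hospital.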

[2] = tested on: Streptococcus mitis; assay: Antimicrobial activity against Streptococcus mitis ATCC 49456 with gyrA Ser114Gly, and parC Ser52Gly, Asn91Asp, Glu135Asp mutation by broth dilution method; method in brief: as §1
[3] = tested on: Streptococcus oralis; assay: Antimicrobial activity against Streptococcus oralis HK575 with gyrA Ser114Gly, Leu155Val and parC Ser52Gly, Asn91Asp, Pro140Ser mutation by broth dilution method; method in brief: as §1
[4] = tested on: Streptococcus mitis; assay: Antimicrobial activity against Streptococcus mitis HK680 with gyrA Ser114Gly, and parC Ser52Gly, Asn91Asp mutation by broth dilution method; method in brief: as §1
[5] = tested on: Streptococcus oralis; assay: Antimicrobial activity against Streptococcus oralis HK553 with gyrA Ser114Gly, and parC Ser52Gly, Asn91Asp mutation by broth dilution method; method in brief: as §1
[6] = tested on: Streptococcus mitis; assay: Antimicrobial activity against Streptococcus mitis HK467 with gyrA Ser114Gly, Leu155Val and parC Ser52Gly, Asn91Asp, mutation by broth dilution method; method in brief: as §1
[7] = tested on: Streptococcus mitis; assay: Antimicrobial activity against Streptococcus mitis HK188 with gyrA Ser114Gly, and parC Ser52Gly, Asn91Asp, Glu135Asp mutation by broth dilution method; method in brief: as §1
[8] = tested on: Streptococcus oralis; assay: Antimicrobial activity against Streptococcus oralis HK579 with gyrA Ser114Gly, and parC Ser52Gly, Asn91Asp mutation by broth dilution method; method in brief: as §1
[9] = tested on: Streptococcus viridans; assay: Antimicrobial activity against Viridans streptococcus L19 with gyrA Ser114Gly, gyrB Ser494Thr, parC Ser52Gly, Asn91Asp and parE Ile460Val mutation by broth dilution method; method in brief: as §1
[10] = tested on: Streptococcus viridans; assay: Antimicrobial activity against Viridans streptococcus L21 with gyrB Ser494Thr and parC Lys137Asn mutation by broth dilution method; method in brief: as §1
[11] = tested on: Streptococcus oralis; assay: Antimicrobial activity against Streptococcus oralis HK122 with gyrA Ser114Gly, and parC Ser52Gly, Asn91Asp mutation by broth dilution method; method in brief: as §1
[12] = tested on: Streptococcus mitis; assay: Antimicrobial activity against Streptococcus mitis HK29 with gyrA Ser114Gly, and parC Ser52Gly, Asn91Asp mutation by broth dilution method; method in brief: as §1
[13] = tested on: Streptococcus viridans; assay: Antimicrobial activity against Viridans streptococcus L17 with gyrA Ser114Gly, gyrB Ser494Thr and parC Ser52Gly, Asn91Asp mutation by broth dilution method; method in brief: as §1
[14] = tested on: Streptococcus oralis; assay: Antimicrobial activity against Streptococcus oralis HK619 with gyrA Ser114Gly, and parC Ser52Gly, Asn91Asp mutation by broth dilution method; method in brief: as §1
[15] = tested on: Streptococcus oralis; assay: Antimicrobial activity against Streptococcus oralis HK62 with gyrA Ser114Gly, and parC Ser52Gly, Asn91Asp mutation by broth dilution method; method in brief: as §1
[16] = tested on: Streptococcus mitis; assay: Antimicrobial activity against Streptococcus mitis HK651 with gyrA Ser114Gly, and parC Ser52Gly, Asn91Asp mutation by broth dilution method; method in brief: as §1
[17] = tested on: Streptococcus oralis; assay: Antimicrobial activity against Streptococcus oralis HK271 with gyrA Ser114Gly, and parC Ser52Gly, Asn91Asp mutation by broth dilution method; method in brief: as §1
[18] = tested on: Streptococcus oralis; assay: Antimicrobial activity against Streptococcus oralis HK574 with gyrA Ser114Gly, Leu155Val, gyrB Ile385Val, Met483Thr, Ser494Thr and parC Ser52Gly, Asn91Asp mutation by broth dilution method; method in brief: as §1
[19] = tested on: Streptococcus oralis; assay: Antimicrobial activity against Streptococcus oralis HK496 with gyrA Ser114Gly, and parC Ser52Gly, Asn91Asp mutation by broth dilution method; method in brief: as §1
[20] = tested on: Streptococcus oralis; assay: Antimicrobial activity against Streptococcus oralis HK754 with gyrA Ser81Leu, Ser114Gly, gyrB Ser494Thr, parC Ser52Gly, Asp83Tyr, Asn91Asp and parE Arg447Ser mutation by broth dilution method; method in brief: as §1
[21] = tested on: Streptococcus mitis; assay: Antimicrobial activity against Streptococcus mitis HK141 with gyrA Ser114Gly, and parC Ser52Gly, Asn91Asp mutation by broth dilution method; method in brief: as §1
[22] = tested on: Streptococcus oralis; assay: Antimicrobial activity against Streptococcus oralis HK816 with gyrA Ser81Leu, Ser114Gly and parC Ser52Gly, Ser79Tyr, Asn91Asp mutation by broth dilution method; method in brief: as §1
[23] = tested on: Streptococcus viridans; assay: Antimicrobial activity against Viridans streptococcus L16 with gyrA Ser114Gly, gyrB Ser494Thr and parC Ser52Gly, Asn91Asp mutation by broth dilution method; method in brief: as §1
[24] = tested on: Streptococcus viridans; assay: Antimicrobial activity against Viridans streptococcus L2 with gyrA Ser114Gly, gyrB Ser494Thr and parC Ser52Gly, Asn91Asp mutation by broth dilution method; method in brief: as §1
[25] = tested on: Streptococcus oralis; assay: Antimicrobial activity against Streptococcus oralis HK386 with gyrA Ser114Gly, and parC Ser52Gly, Asn91Asp mutation by broth dilution method; method in brief: as §1
[26] = tested on: Streptococcus mitis; assay: Antimicrobial activity against Streptococcus mitis HK260 with gyrA Ser114Gly, and parC Ser52Gly, Asn91Asp mutation by broth dilution method; method in brief: as §1
[27] = tested on: Streptococcus mitis; assay: Antimicrobial activity against Streptococcus mitis HK666 with gyrA Ser114Gly, and parC Ser52Gly, Asn91Asp, Glu135Asp mutation by broth dilution method; method in brief: as §1
[28] = tested on: Streptococcus viridans; assay: Antimicrobial activity against Viridans streptococcus L7 with gyrA Ser114Gly, gyrB Ser494Thr and parC Ser52Gly, Asn91Asp mutation by broth dilution method; method in brief: as §1
[29] = tested on: Streptococcus oralis; assay: Antimicrobial activity against Streptococcus oralis HK232 with gyrA Ser114Gly, and parC Ser52Gly, Asn91Asp mutation by broth dilution method; method in brief: as §1
[30] = tested on: Streptococcus oralis; assay: Antimicrobial activity against Streptococcus oralis HK299 with gyrA Ser114Gly, and parC Ser52Gly, Asn91Asp mutation by broth dilution method; method in brief: as §1
[31] = tested on: Streptococcus mitis; assay: Antimicrobial activity against Streptococcus mitis HK137453 with gyrA Ser114Gly, and parC Ser52Gly, Asn91Asp mutation by broth dilution method; method in brief: as §1
[32] = tested on: Streptococcus oralis; assay: Antimicrobial activity against Streptococcus oralis ATCC 10557 with gyrA Ser114Gly, and parC Ser52Gly, Asn91Asp mutation by broth dilution method; method in brief: as §1
[33] = tested on: Streptococcus viridans; assay: Antimicrobial activity against Viridans streptococcus L18 with gyrA Ser114Gly, Asp142Asn, gyrB Ser494Thr and parE Ile460Val mutation by broth dilution method; method in brief: as §1
[34] = tested on: Streptococcus mitis; assay: Antimicrobial activity against Streptococcus mitis HK677 with gyrA Ser81Leu, Ser114Gly, gyrB Ser494Thr, parC Ser52Gly, Asp83Tyr, Asn91Asp and parE Arg447Ser mutation by broth dilution method; method in brief: as §1
[35] = tested on: Streptococcus oralis; assay: Antimicrobial activity against Streptococcus oralis HK312 with gyrA Ser114Gly, and parC Ser52Gly, Asn91Asp mutation by broth dilution method; method in brief: as §1
[36] = tested on: Streptococcus oralis; assay: Antimicrobial activity against Streptococcus oralis HK51with gyrA Ser114Gly, and parC Ser52Gly, Asn91Asp mutation by broth dilution method; method in brief: as §1
[37] = tested on: Streptococcus viridans; assay: Antimicrobial activity against Viridans streptococcus L26 gyrA Ser81Phe and parC Lys137Asn mutation by broth dilution method; method in brief: as §1
[38] = tested on: Streptococcus oralis; assay: Antimicrobial activity against Streptococcus oralis HK417 with gyrA Ser114Gly, and parC Ser52Gly, Asn91Asp mutation by broth dilution method; method in brief: as §1
[39] = tested on: Streptococcus oralis; assay: Antimicrobial activity against Streptococcus oralis HK300 with gyrA Ser114Gly, and parC Ser52Gly, Asn91Asp mutation by broth dilution method; method in brief: as §1
[40] = tested on: Streptococcus oralis; assay: Antimicrobial activity against Streptococcus oralis HK587 with gyrA Ser114Gly, and parC Ser52Gly, Asn91Asp mutation by broth dilution method; method in brief: as §1
[41] = tested on: Streptococcus oralis; assay: Antimicrobial activity against Streptococcus oralis HK123 with gyrA Ser114Gly, and parC Ser52Gly, Asn91Asp mutation by broth dilution method; method in brief: as §1
[42] = tested on: Streptococcus mitis; assay: Antimicrobial activity against Streptococcus mitis HK125807 with gyrA Ser114Gly, and parC Ser52Gly, Asn91Asp mutation by broth dilution method; method in brief: as §1
[43] = tested on: Streptococcus mitis; assay: Antimicrobial activity against Streptococcus mitis HK135786 with gyrA Ser114Gly, and parC Ser52Gly, Asn91Asp mutation by broth dilution method; method in brief: as §1

C[C@H]1COc2c(N3CCN(C)CC3)c(F)cc3c(=O)c(C(=O)O)cn1c23.C[C@H]1COc2c(N3CCN(C)CC3)c(F)cc3c(=O)c(C(=O)O)cn1c23.O [LEVOFLOXACIN]
MIC [1]: 2 µg/mL
MIC [2]: 1 µg/mL
MIC [3]: 1 µg/mL
MIC [4]: 1 µg/mL
MIC [5]: 1 µg/mL
MIC [6]: 1 µg/mL
MIC [7]: 0.5 µg/mL
MIC [8]: 2 µg/mL
MIC [9]: 2 µg/mL
MIC [10]: 2 µg/mL
MIC [11]: 1 µg/mL
MIC [12]: 2 µg/mL
MIC [13]: 1 µg/mL
MIC [14]: 2 µg/mL
MIC [15]: 1 µg/mL
MIC [16]: 0.5 µg/mL
MIC [17]: 1 µg/mL
MIC [18]: 2 µg/mL
MIC [19]: 1 µg/mL
MIC [20]: ≥ 32 µg/mL
MIC [21]: 0.5 µg/mL
MIC [22]: 32 µg/mL
MIC [23]: 1 µg/mL
MIC [24]: 2 µg/mL
MIC [25]: 2 µg/mL
MIC [26]: < 0.25 µg/mL
MIC [27]: 2 µg/mL
MIC [28]: 2 µg/mL
MIC [29]: 1 µg/mL
MIC [30]: 2 µg/mL
MIC [31]: 1 µg/mL
MIC [32]: 1 µg/mL
MIC [33]: 2 µg/mL
MIC [34]: ≥ 32 µg/mL
MIC [35]: 1 µg/mL
MIC [36]: 2 µg/mL
MIC [37]: 16 µg/mL
MIC [38]: 1 µg/mL
MIC [39]: 1 µg/mL
MIC [40]: 2 µg/mL
MIC [41]: 1 µg/mL
MIC [42]: 1 µg/mL
MIC [43]: 1 µg/mL
